Active and inactive are the calls of the source. The rule behind the calls is not given here.
Assays:
[1] = Induction of catalepsy in po dosed mouse by vertical grid and elevated bar test; format: organism-based; conditions: in vivo
Method in brief: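 Mouse catalepsy scored by vertical grid and elevated bar tests. Oral doses of 1, 5, 15, 45 and 100 mg/kg in 30% PEG 400. ED50 reported with 95% confidence limits.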

D(2) dopamine receptor = D(2) dopamine receptor (Homo sapiens, UniProt P14416); experiment: Binding affinity to D2 receptor (unknown origin)
Method in brief: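 Radioligand displacement binding. Ki is the mean ± SEM of three experiments.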

[2] = AUC (0 to t) in rat at 3 mg/kg, iv; format: ADME, organism-based; design: dose 3 mg/kg; conditions: in vivo
Method in brief: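 Male rats, n = 6 per group, given a single intravenous dose of 3 mg/kg. PK parameters taken from serum concentration–time profiles: t1/2, AUC0-t, AUC0-∞, clearance.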

Rattus norvegicus = experiment: Memory enhancement effect in rat assessed as increase in total exploratory time for novel objects at 0.1 to 0.3 mg/kg, po administered 1 hr prior to acquisition trial and measured after 24 hrs by novel object recognition test; format: functional, organism-based; conditions: dose mg/kg 0.1-0.3, time 25.0 hrs
Mus musculus = experiment: Antipsychotic activity in po dosed mouse assessed as reduction in MK-801-induced hyperlocomotor activity; format: functional
Method in brief: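 Mice hyperactivity induced by MK-801 0.3 mg/kg sc, locomotor activity recorded. Oral dosing at 0.01–1.0 mg/kg (five doses) in 30% PEG 400. ED50 reported with 95% confidence limits.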

D(2) dopamine receptor, sequence (P14416 whole entry): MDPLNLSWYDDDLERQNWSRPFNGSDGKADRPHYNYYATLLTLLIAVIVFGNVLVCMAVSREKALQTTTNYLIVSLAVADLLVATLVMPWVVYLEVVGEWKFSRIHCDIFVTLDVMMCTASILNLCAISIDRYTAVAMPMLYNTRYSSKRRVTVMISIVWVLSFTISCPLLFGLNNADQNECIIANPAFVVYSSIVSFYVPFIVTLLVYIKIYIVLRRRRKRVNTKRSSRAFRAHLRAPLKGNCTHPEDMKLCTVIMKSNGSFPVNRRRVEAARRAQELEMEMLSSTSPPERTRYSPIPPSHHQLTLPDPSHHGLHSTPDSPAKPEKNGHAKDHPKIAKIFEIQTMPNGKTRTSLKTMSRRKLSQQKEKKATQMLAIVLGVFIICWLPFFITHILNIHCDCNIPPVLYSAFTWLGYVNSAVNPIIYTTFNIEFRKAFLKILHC

For CC(=O)Nc1ccc(OCCCN2CCC(c3noc4cc(F)ccc34)CC2)cc1, the ED50 [1] was 25.2 mg/kg, the Ki (D(2) dopamine receptor) was 2.1 nM and the AUC(0-t) [2] was 879 ng·h/mL. The Activity (Rattus norvegicus) was “Active” and the ED50 (Mus musculus) was 0.19 mg/kg.
